Experimental data taken from ChEMBL document CHEMBL1926565, “Synthesis, antiproliferative activities and telomerase inhibition evaluation of novel asymmetrical 1,2-disubstituted amidoanthraquinone derivatives” (Eur J Med Chem, 2012).
The source made the active and inactive calls. The rule behind the calls is not given here.

What was measured:
[1] = tested on: SK-MEL-28; assay: Cytotoxicity against human SK-MEL-28 cells assessed as cellular growth at 10 uM; format: functional
Outline: (§1)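 Single-dose screen run by the NCI across its 60-human-tumour-cell-line panel; growth recorded for each cell line.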

[2] = tested on: SK-MEL-5; assay: Cytotoxicity against human SK-MEL-5 cells assessed as cellular growth at 10 uM; format: functional
[3] = tested on: UACC-62; assay: Cytotoxicity against human UACC62 cells assessed as cellular growth at 10 uM; format: functional
[4] = tested on: IGROV-1; assay: Cytotoxicity against human IGROV1 cells assessed as cellular growth at 10 uM; format: functional; outline: as §1
[5] = tested on: OVCAR-3; assay: Cytotoxicity against human OVCAR3 cells assessed as cellular growth at 10 uM; format: functional; outline: as §1
[6] = tested on: OVCAR-4; assay: Cytotoxicity against human OVCAR4 cells assessed as cellular growth at 10 uM; format: functional; outline: as §1
[7] = tested on: OVCAR-5; assay: Cytotoxicity against human OVCAR5 cells assessed as cellular growth at 10 uM; format: functional; outline: as §1
[8] = tested on: NCI/ADR-RES; assay: Cytotoxicity against human NCI/ADR-RES cells assessed as cellular growth at 10 uM; format: functional; outline: as §1
[9] = tested on: 786-0; assay: Cytotoxicity against human 786-0 cells assessed as cellular growth at 10 uM; format: functional; outline: as §1
[10] = tested on: A498; assay: Cytotoxicity against human A498 cells assessed as cellular growth at 10 uM; format: functional; outline: as §1
[11] = tested on: ACHN; assay: Cytotoxicity against human ACHN cells assessed as cellular growth at 10 uM; format: functional; outline: as §1
[12] = tested on: SN12C; assay: Cytotoxicity against human SN12C cells assessed as cellular growth at 10 uM; format: functional
[13] = tested on: TK-10; assay: Cytotoxicity against human TK10 cells assessed as cellular growth at 10 uM; format: functional
[14] = tested on: UO-31; assay: Cytotoxicity against human UO31 cells assessed as cellular growth at 10 uM; format: functional
[15] = tested on: DU-145; assay: Cytotoxicity against human DU145 cells assessed as cellular growth at 10 uM; format: functional; outline: as §1
[16] = tested on: MCF7; assay: Cytotoxicity against human MCF7 cells assessed as cellular growth at 10 uM; format: functional; outline: as §1
[17] = tested on: MDA-MB-231; assay: Cytotoxicity against human MDA-MB-231 cells assessed as cellular growth at 10 uM; format: functional; outline: as §1
[18] = Cytotoxicity against human Hs 578T cells assessed as cellular growth at 10 uM; format: functional; outline: as §1
[19] = tested on: BT-549; assay: Cytotoxicity against human BT549 cells assessed as cellular growth at 10 uM; format: functional; outline: as §1
[20] = tested on: MDA-MB-468; assay: Cytotoxicity against human MDA-MB-468 cells assessed as cellular growth at 10 uM; format: functional; outline: as §1
[21] = tested on: PC-3; assay: Cytotoxicity against human PC3 cells after 48 hrs by SRB assay; format: functional, cell-based; conditions: PC-3, 48 h
Outline: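 PC-3 cells grown in RPMI1640 with 10% FBS at 37 °C, 5% CO₂. Seeded in medium with 5% FBS; after 24 h, one plate fixed with 10% TCA as T₀. Compound or 0.1% DMSO vehicle added for 48 h, then TCA fixation and 0.4% SRB in 1% acetic acid. Dye solubilized in 10 mM Trizma base, absorbance read at 515 nm. IC50 is the concentration giving 50% reduction of the protein gain in controls.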

[22] = tested on: CCRF-CEM; assay: Cytotoxicity against human CCRF-CEM cells assessed as cellular growth at 10 uM; format: functional; outline: as §1
[23] = biological target: Telomerase reverse transcriptase (Homo sapiens) (UniProt O14746); assay: Inhibition of telomerase activity in human H1299 cell free extract at 10 uM by modified TRAP assay
Outline: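 TRAP assay using total cell lysate from H1299 lung cancer cells as the telomerase source, with protein measured against BSA standards. Compounds tested at 10 µM. Controls were lysate without inhibitor (positive) and RNase A-treated extract without inhibitor (negative).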

[24] = tested on: HL-60(TB); assay: Cytotoxicity against human HL-60(TB) cells assessed as cellular growth at 10 uM; format: functional; outline: as §1
[25] = tested on: MOLT-4; assay: Cytotoxicity against human MOLT4 cells assessed as cellular growth at 10 uM; format: functional; outline: as §1
[26] = tested on: SR; assay: Cytotoxicity against human SR cells assessed as cellular growth at 10 uM; format: functional
[27] = tested on: EKVX; assay: Cytotoxicity against human EKVX cells assessed as cellular growth at 10 uM; format: functional; outline: as §1
[28] = tested on: HOP-62; assay: Cytotoxicity against human HOP62 cells assessed as cellular growth at 10 uM; format: functional; outline: as §1
[29] = tested on: HOP-92; assay: Cytotoxicity against human HOP92 cells assessed as cellular growth at 10 uM; format: functional; outline: as §1
[30] = tested on: NCI-H226; assay: Cytotoxicity against human NCI-H226 cells assessed as cellular growth at 10 uM; format: functional; outline: as §1
[31] = tested on: NCI-H23; assay: Cytotoxicity against human NCI-H23 cells assessed as cellular growth at 10 uM; format: functional; outline: as §1
[32] = tested on: NCI-H322M; assay: Cytotoxicity against human NCI-H322M cells assessed as cellular growth at 10 uM; format: functional; outline: as §1
[33] = tested on: NCI-H460; assay: Cytotoxicity against human NCI-H460 cells assessed as cellular growth at 10 uM; format: functional; outline: as §1
[34] = tested on: NCI-H522; assay: Cytotoxicity against human NCI-H522 cells assessed as cellular growth at 10 uM; format: functional; outline: as §1
[35] = tested on: HCC 2998; assay: Cytotoxicity against human HCC2998 cells assessed as cellular growth at 10 uM; format: functional; outline: as §1
[36] = tested on: HCT-116; assay: Cytotoxicity against human HCT116 cells assessed as cellular growth at 10 uM; format: functional; outline: as §1
[37] = tested on: HCT-15; assay: Cytotoxicity against human HCT15 cells assessed as cellular growth at 10 uM; format: functional; outline: as §1
[38] = tested on: HT-29; assay: Cytotoxicity against human HT-29 cells assessed as cellular growth at 10 uM; format: functional; outline: as §1
[39] = tested on: KM12; assay: Cytotoxicity against human KM12 cells assessed as cellular growth at 10 uM; format: functional; outline: as §1
[40] = tested on: SW-620; assay: Cytotoxicity against human SW620 cells assessed as cellular growth at 10 uM; format: functional
[41] = tested on: SF-268; assay: Cytotoxicity against human SF268 cells assessed as cellular growth at 10 uM; format: functional; outline: as §1
[42] = tested on: SF-295; assay: Cytotoxicity against human SF295 cells assessed as cellular growth at 10 uM; format: functional; outline: as §1
[43] = tested on: SF-539; assay: Cytotoxicity against human SF539 cells assessed as cellular growth at 10 uM; format: functional; outline: as §1
[44] = tested on: SNB-19; assay: Cytotoxicity against human SNB19 cells assessed as cellular growth at 10 uM; format: functional
[45] = tested on: SNB-75; assay: Cytotoxicity against human SNB75 cells assessed as cellular growth at 10 uM; format: functional
[46] = tested on: U-251; assay: Cytotoxicity against human U251 cells assessed as cellular growth at 10 uM; format: functional
[47] = tested on: LOX IMVI; assay: Cytotoxicity against human LOXIMVI cells assessed as cellular growth at 10 uM; format: functional; outline: as §1
[48] = tested on: Malme-3M; assay: Cytotoxicity against human MALME-3M cells assessed as cellular growth at 10 uM; format: functional; outline: as §1
[49] = tested on: M14; assay: Cytotoxicity against human M14 cells assessed as cellular growth at 10 uM; format: functional; outline: as §1
[50] = tested on: MDA-MB-435; assay: Cytotoxicity against human MDA-MB-435 cells assessed as cellular growth at 10 uM; format: functional; outline: as §1
[51] = tested on: SK-MEL-2; assay: Cytotoxicity against human SK-MEL-2 cells assessed as cellular growth at 10 uM; format: functional; outline: as §1
[52] = Growth of human H1299 cells at 100 uM 48 hrs by MTT assay; conditions: NCI-H1299, 48 h
[53] = Growth of human H1299 cells at 1 uM after 48 hrs by MTT assay; conditions: NCI-H1299, 48 h
[54] = Growth of human H1299 cells at 10 uM after 48 hrs by MTT assay; conditions: NCI-H1299, 48 h
[55] = biological target: Telomerase reverse transcriptase (Homo sapiens) (UniProt O14746); assay: Residual activity of human TERT in H1299 cells at 1 uM after 24 hrs by SEAP reporter gene assay
[56] = biological target: Telomerase reverse transcriptase (Homo sapiens) (UniProt O14746); assay: Residual activity of human TERT in H1299 cells at 10 uM after 24 hrs by SEAP reporter gene assay
[57] = biological target: Telomerase reverse transcriptase (Homo sapiens) (UniProt O14746); assay: Residual activity of human TERT in H1299 cells at 100 uM after 24 hrs by SEAP reporter gene assay

Telomerase reverse transcriptase (Homo sapiens), sequence (O14746 whole entry): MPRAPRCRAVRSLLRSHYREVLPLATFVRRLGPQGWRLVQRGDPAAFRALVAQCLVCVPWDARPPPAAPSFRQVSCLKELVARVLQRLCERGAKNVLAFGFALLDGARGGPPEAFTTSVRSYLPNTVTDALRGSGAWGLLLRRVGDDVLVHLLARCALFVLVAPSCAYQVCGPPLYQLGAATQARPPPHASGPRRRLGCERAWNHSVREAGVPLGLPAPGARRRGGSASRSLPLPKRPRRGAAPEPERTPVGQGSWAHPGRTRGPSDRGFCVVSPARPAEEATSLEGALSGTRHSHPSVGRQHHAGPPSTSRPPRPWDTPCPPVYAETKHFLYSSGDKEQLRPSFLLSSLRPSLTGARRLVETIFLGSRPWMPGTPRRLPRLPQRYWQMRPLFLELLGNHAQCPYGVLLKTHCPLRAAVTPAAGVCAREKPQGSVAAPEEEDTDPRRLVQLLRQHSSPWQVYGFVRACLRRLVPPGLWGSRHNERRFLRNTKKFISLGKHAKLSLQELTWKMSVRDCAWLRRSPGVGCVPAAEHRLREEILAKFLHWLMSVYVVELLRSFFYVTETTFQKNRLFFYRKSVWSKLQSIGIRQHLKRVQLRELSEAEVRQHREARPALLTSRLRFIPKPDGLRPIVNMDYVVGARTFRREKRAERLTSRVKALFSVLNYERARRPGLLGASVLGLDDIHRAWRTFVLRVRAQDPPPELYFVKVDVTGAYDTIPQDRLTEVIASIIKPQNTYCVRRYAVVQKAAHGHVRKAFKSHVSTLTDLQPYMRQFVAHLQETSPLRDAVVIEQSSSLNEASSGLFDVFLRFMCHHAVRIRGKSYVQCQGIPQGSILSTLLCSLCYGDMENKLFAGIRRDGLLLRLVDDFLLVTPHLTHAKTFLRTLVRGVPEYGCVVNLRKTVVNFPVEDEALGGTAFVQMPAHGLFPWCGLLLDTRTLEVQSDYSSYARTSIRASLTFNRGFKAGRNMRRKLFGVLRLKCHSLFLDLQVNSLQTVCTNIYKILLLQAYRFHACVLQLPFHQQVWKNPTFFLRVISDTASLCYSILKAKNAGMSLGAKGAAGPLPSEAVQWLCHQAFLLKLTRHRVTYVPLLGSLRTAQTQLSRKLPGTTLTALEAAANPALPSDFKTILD

Compound O=C(CCl)Nc1ccc2c(c1NC(=O)Cc1ccccc1)C(=O)c1ccccc1C2=O has an Activity [1] of 88.68%, an Activity [2] of 51.32% and an Activity [3] of 59.67%. For the same compound, the Activity [4] was 41.03%, the Activity [5] was 86.38% and the Activity [6] was 80.4%. The Activity [7] was 119.04%, the Activity [8] was 86.87% and the Activity [9] was 97.26%. It also gave an Activity [10] of 91.79%, an Activity [11] of 79.64% and an Activity [12] of 79.93%. For the same compound, the Activity [13] was 120.81%, the Activity [14] was 58.19% and the Activity [15] was 85.83%. For the same compound, the Activity [16] was 51%, the Activity [17] was 82.04% and the Activity [18] was 66.65%. For the same compound, the Activity [19] was 79.78%, the Activity [20] was 51.02% and the IC50 [21] was over 20 µM. For the same compound, the Activity [22] was 33.97%, the inhibition [23] was “inactive” and the Activity [24] was 41.36%. For the same compound, the Activity [25] was 11.4%, the Activity [26] was -31.25% and the Activity [27] was 102.08%. It also gave an Activity [28] of 115.67%, an Activity [29] of 73.63% and an Activity [30] of 80.49%. For the same compound, the Activity [31] was 64.75%, the Activity [32] was 104.38% and the Activity [33] was 104.5%. It also gave an Activity [34] of 43.37%, an Activity [35] of 94.74% and an Activity [36] of 67.55%. It also gave an Activity [37] of 68.55%, an Activity [38] of 88.84% and an Activity [39] of 80.59%. It also gave an Activity [40] of 83.41%, an Activity [41] of 80.14% and an Activity [42] of 98.48%. The Activity [43] was 107.09%, the Activity [44] was 124.27% and the Activity [45] was 109.14%. For the same compound, the Activity [46] was 66.17%, the Activity [47] was 36.29% and the Activity [48] was 47.07%. For the same compound, the Activity [49] was 87.1%, the Activity [50] was 80.4% and the Activity [51] was -6.49%. The growth, % of control at 100 µM [52] was 3%, the growth, % of control at 1 µM [53] was 81% and the growth, % of control at 10 µM [54] was 5%. For the same compound, the residual activity [55] was 84%, the residual activity [56] was 9% and the residual activity [57] was 7%.
